Experimental data gathered from unrelated publications.

| SMILES | system | conditions | concentration |
| --- | --- | --- | --- |
| Cc1nc2ccc(OCc3ccc(C(F)(F)F)cc3)cc2[nH]1 | male BALB/c mouse, brain | oral, 10 mg/kg, 4 h | 2000 ng/g |
| O=C1CCC(N2Cc3cc(CO)c(F)cc3C2=O)C(=O)N1 (stereo not shown) | male CD-1 mouse, plasma | intravenous, 1 mg/kg, 2 h | 8.1 ng/mL |
| CC1(C)NC(=O)N(c2ccc(F)c(Br)c2)C1=O | male Swiss mouse, plasma | oral, 100 mg/kg, 1 h | 29700 ng/mL |
| OCc1nc2ccc(NCc3ccc(C(F)(F)F)cc3)cc2[nH]1 | male BALB/c mouse, brain | oral, 10 mg/kg, 6 h | 227 ng/g |
| CCOC(=O)c1c(NC(=O)CNC(C)C)sc2c1CCCCC2 | male mouse, brain | intraperitoneal, 100 mg/kg, 30 min | 15800 ng/g |
| CC(C)n1ncc2c(C(=O)NCC3(C)CNC3)cc(C3CC3)nc21 | female BALB/c mouse, plasma | intraperitoneal, 50 mg/kg, 1 h | 2660 ng/mL |
| O=C1CCC(N2Cc3cc(C4CCN(Cc5ccccc5)CC4)ccc3C2=O)C(=O)N1 (stereo not shown) | male CD-1 mouse, plasma | oral, 3 mg/kg, 1 h | 235 ng/mL |
| CC(C)(C)S(=O)(=O)c1cc2c(Nc3ccc4scnc4c3)ncnc2cc1OCCOP(=O)(O)O | BALB/c mouse, plasma | oral, 10 mg/kg, 2 h | 145 ng/mL |
| Cc1ccc2c(c1)C(=O)[C@]1(O)CCN(c3ccc4nc(C)ccc4c3)C1=N2 | mouse, plasma | subcutaneous, 10 mg/kg, 30 min | 2500 nM |
| NCc1cc2c(cc1F)C(=O)N(C1CCC(=O)NC1=O)C2 (stereo not shown) | male CD-1 mouse, plasma | oral, 10 mg/kg, 1 h | 81 ng/mL |
| CC1(C)NC(=O)N(c2ccc(F)c(S(C)(=O)=O)c2)C1=O | male Swiss mouse, plasma | oral, 100 mg/kg, 48 h | 20 ng/mL |
| CC(C)c1cc(C(=O)NCCN)c2cnn(C(C)C)c2n1 | female BALB/c mouse, plasma | intraperitoneal, 50 mg/kg, 30 min | 2430 ng/mL |
| CN(C)C(=O)c1cc2cnc(Nc3ccc(-c4ccc5c(=O)cc(N6CCOCC6)oc5c4)cc3)nc2n1C1CCCC1 | BALB/c mouse, brain | oral, 20 mg/kg, 2 h, single dose | 108 ng/g |
